Laboratory results published in ChEMBL document CHEMBL4118106 (J Med Chem, 2018).
Where a SMILES comes first, the peptide text is derived from it. Bridges are numbered along the chain shown (N, C = ends). [ ]: non-standard residue; d: D form. R5 = C=CCCC[C@@](C)(N)C(=O)O; S5 = C=CCCC[C@](C)(N)C(=O)O

Experiment: Inhibition of EGFP-fused MERS-CoV spike protein mediated cell-cell fusion between viral protein expressing human 293T cells and human HuH7 target cells after 4 hrs by inverted fluorescence microscopic analysis
Design: species or system Middle East respiratory syndrome-related coronavirus
Procedure, shortened: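 Huh-7 target cells expressing DPP4 were seeded at 5 × 10^4/well and kept at 37 °C for 5 h. Inhibitors were added, then 293T effector cells co-expressing S protein and EGFP (1 × 10^4/well); 293T/EGFP-only cells served as negative control. After 4 h coculture at 37 °C, fused and unfused cells were counted by fluorescence microscopy.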

Row | Structure (SMILES) | EC50
1 | CSCC[C@H](NC(=O)[C@H](CCC(=O)O)NC(=O)[C@H](Cc1ccc(O)cc1)NC(=O)[C@@H](NC(=O)[C@H](CC(C)C)NC(=O)[C@H](CC(=O)O)NC(=O)[C@H](CC(C)C)NC(C)=O)[C@@H](C)O)C(=O)N[C@@H](CC(C)C)C(=O)N[C@@H](CO)C(=O)N[C@@H](CC(C)C)C(=O)N[C@@H](CCC(N)=O)C(=O)N[C@]1(C)CCC/C=C\CCC[C@](C)(C(=O)N[C@@H](CC(C)C)C(=O)N[C@@H](CC(N)=O)C(=O)N[C@@H](CCC(=O)O)C(=O)N[C@@H](CO)C(=O)N[C@@H](Cc2ccc(O)cc2)C(N)=O)NC(=O)[C@H](CCCCN)NC(=O)[C@H](C(C)C)NC(=O)[C@H](C(C)C)NC1=O (Ac-LDLTYEMLSLQ[R5]VVK[R5]LNESY-NH2; staple (Z) 12-16) | 16.3 µM
2 | C=CCCC[C@](C)(NC(=O)[C@H](Cc1ccc(O)cc1)NC(=O)[C@@H](NC(=O)[C@H](CC(C)C)NC(=O)[C@](C)(CCCC=C)NC(=O)[C@H](CC(C)C)NC(C)=O)[C@@H](C)O)C(=O)N[C@@H](CCSC)C(=O)N[C@@H](CC(C)C)C(=O)N[C@@H](CO)C(=O)N[C@@H](CC(C)C)C(=O)N[C@@H](CCC(N)=O)C(=O)N[C@@H](CCC(N)=O)C(=O)N[C@H](C(=O)N[C@H](C(=O)N[C@@H](CCCCN)C(=O)N[C@@H](C)C(=O)N[C@@H](CC(C)C)C(=O)N[C@@H](CC(N)=O)C(=O)N[C@@H](CCC(=O)O)C(=O)N[C@@H](CO)C(=O)N[C@@H](Cc1ccc(O)cc1)C(N)=O)C(C)C)C(C)C | 10.9 µM
3 | C=CCCC[C@](C)(NC(=O)[C@H](CCCCN)NC(=O)[C@@H](NC(=O)[C@@H](NC(=O)[C@](C)(CCCC=C)NC(=O)[C@H](CCC(N)=O)NC(=O)[C@H](CC(C)C)NC(=O)[C@H](CO)NC(=O)[C@H](CC(C)C)NC(=O)[C@H](CCSC)NC(=O)[C@H](CCC(=O)O)NC(=O)[C@H](Cc1ccc(O)cc1)NC(=O)[C@@H](NC(=O)[C@H](CC(C)C)NC(=O)[C@H](CC(=O)O)NC(=O)[C@H](CC(C)C)NC(C)=O)[C@@H](C)O)C(C)C)C(C)C)C(=O)N[C@@H](CC(C)C)C(=O)N[C@@H](CC(N)=O)C(=O)N[C@@H](CCC(=O)O)C(=O)N[C@@H](CO)C(=O)N[C@@H](Cc1ccc(O)cc1)C(N)=O (Ac-LDLTYEMLSLQ[S5]VVK[S5]LNESY-NH2) | 20.6 µM
4 | C=CCCC[C@](C)(NC(=O)[C@H](CCC(=O)O)NC(=O)[C@H](CC(N)=O)NC(=O)[C@H](CC(C)C)NC(=O)[C@](C)(CCCC=C)NC(=O)[C@H](CCCCN)NC(=O)[C@@H](NC(=O)[C@@H](NC(=O)[C@H](CCC(N)=O)NC(=O)[C@H](CCC(N)=O)NC(=O)[C@H](CC(C)C)NC(=O)[C@H](CO)NC(=O)[C@H](CC(C)C)NC(=O)[C@H](CCSC)NC(=O)[C@H](CCC(=O)O)NC(=O)[C@H](Cc1ccc(O)cc1)NC(=O)[C@@H](NC(=O)[C@H](CC(C)C)NC(=O)[C@H](CC(=O)O)NC(=O)[C@H](CC(C)C)NC(C)=O)[C@@H](C)O)C(C)C)C(C)C)C(=O)N[C@@H](Cc1ccc(O)cc1)C(N)=O | 3.55 µM
5 | CSCC[C@H](NC(=O)[C@H](CCC(=O)O)NC(=O)[C@H](Cc1ccc(O)cc1)NC(=O)[C@@H](NC(=O)[C@H](CC(C)C)NC(=O)[C@H](CC(=O)O)NC(=O)[C@H](CC(C)C)NC(C)=O)[C@@H](C)O)C(=O)N[C@@H](CC(C)C)C(=O)N[C@@H](CO)C(=O)N[C@@H](CC(C)C)C(=O)N[C@@H](CCC(N)=O)C(=O)N[C@@]1(C)CCC/C=C\CCC[C@@](C)(C(=O)N[C@@H](CC(C)C)C(=O)N[C@@H](CC(N)=O)C(=O)N[C@@H](CCC(=O)O)C(=O)N[C@@H](CO)C(=O)N[C@@H](Cc2ccccc2)C(N)=O)NC(=O)[C@H](CCCCN)NC(=O)[C@H](C(C)C)NC(=O)[C@H](C(C)C)NC1=O (Ac-LDLTYEMLSLQ[S5]VVK[S5]LNESF-NH2; staple (Z) 12-16) | 2.16 µM
